# ChEMBL document CHEMBL3826973, “Binding characterization, synthesis and biological evaluation of RXRα antagonists targeting the coactivator binding site” (Bioorg Med Chem Lett, 2016)
# Calls of active or inactive are those of the source. No cut-off for these calls is given here.
# Experiments:
# [1] = Binding affinity to RXRalpha-LBD E453A mutant (unknown origin) measured up to 300 sec by surface plasma resonance method; design: species or system Homo sapiens
# Homo sapiens = organism: Homo sapiens; test: Ratio of Kd for RXRalpha-LBD E453A mutant (unknown origin) to Kd for RXRalpha-LBD (unknown origin)
# [2] = molecular target: T1, Retinoic acid receptor RXR-alpha (Homo sapiens) (UniProt P19793); test: Binding affinity to RXRalpha-LBD (unknown origin) at 10 uM measured up to 201 sec in presence of 9-cis-RA by surface plasma resonance method
# T1 sequence (whole entry): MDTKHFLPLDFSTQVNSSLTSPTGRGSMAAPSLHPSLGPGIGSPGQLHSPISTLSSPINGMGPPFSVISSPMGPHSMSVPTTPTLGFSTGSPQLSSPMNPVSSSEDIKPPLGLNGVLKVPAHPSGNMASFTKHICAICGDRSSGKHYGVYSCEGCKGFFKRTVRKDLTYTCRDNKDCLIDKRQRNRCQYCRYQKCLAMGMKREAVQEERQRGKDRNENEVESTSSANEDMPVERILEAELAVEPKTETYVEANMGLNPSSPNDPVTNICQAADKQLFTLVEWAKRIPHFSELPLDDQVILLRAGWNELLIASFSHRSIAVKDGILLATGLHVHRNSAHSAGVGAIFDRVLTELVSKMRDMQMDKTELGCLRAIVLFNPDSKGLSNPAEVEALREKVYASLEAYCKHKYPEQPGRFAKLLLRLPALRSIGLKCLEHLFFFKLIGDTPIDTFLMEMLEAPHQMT
# [3] = molecular target: T1, Retinoic acid receptor RXR-alpha (Homo sapiens); test: Antagonist activity at RXRalpha (unknown origin) expressed in HEK293T cells assessed as inhibition of receptor transactivation at 10 uM after 12 hrs in presence of 9-cis-RA by luciferase reporter gene assay relative to control; assay type: cell-based; settings: HEK-293T
# Summary of the method: (§1)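 HEK-293T cells cotransfected with pG5-Luc reporter and an RXRα expression vector. Cells were treated with 9-cis-RA (10^-7 M) plus test compound for 12 h, and luciferase activity was read. The assay was run either as a single-concentration screen scored as % inhibition or at the indicated concentrations for dose-response.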
# [4] = molecular target: T1, Retinoic acid receptor RXR-alpha (Homo sapiens); test: Antagonist activity at RXRalpha (unknown origin) expressed in HEK293T cells assessed as inhibition of receptor transactivation at 10 to 30 uM after 12 hrs in presence of 9-cis-RA by luciferase reporter gene assay; assay type: cell-based; settings: HEK-293T; summary of the method: as §1
# [5] = molecular target: T1, Retinoic acid receptor RXR-alpha (Homo sapiens); test: Binding affinity to RXRalpha-LBD (unknown origin) at 0.01 to 5 uM measured up to 260 sec by surface plasma resonance method
# [6] = molecular target: T2, Retinoic acid receptor RXR-alpha (Homo sapiens, UniProt P19793); test: Binding affinity to RXRalpha-LBD (unknown origin) measured up to 300 sec by surface plasma resonance method
# T2 sequence (P19793 whole entry): T1 sequence (whole entry)
# Summary of the method: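 Surface plasmon resonance with the RXRα ligand-binding domain as the binding partner; affinity expressed as a dissociation constant (Kd).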
# [7] = molecular target: T2, Retinoic acid receptor RXR-alpha
# [8] = molecular target: T1, Retinoic acid receptor RXR-alpha (Homo sapiens); settings: HepG2, 20 ug/ml
Structure (SMILES),inhibition [3] [%],further results
Cc1cc(=O)oc2c(/C=N/NC(=O)CSc3nc4ccccc4s3)c(O)ccc12,,Kd [1]: 3610 nM; Ratio (Homo sapiens): 10; Activity [2]: Active
O=C(CSc1nc2ccccc2o1)N/N=C/c1ccc(F)cc1O,33.2,
O=C(CSc1nc2ccccc2o1)N/N=C/c1cccc(O)c1,16.2,
COc1ccc2c(C)cc(=O)oc2c1/C=N/NC(=O)CSc1nc2ccccc2s1 (mixture of isomers),,inhibition [4]: inactive; Activity [5]: inactive
CCN(CC)c1ccc(/C=N/NC(=O)CSc2nc3ccccc3o2)c(OC)c1,17.9,
O=C(CSc1nc2ccccc2o1)N/N=C/c1cccc(O)c1O,39.6,
O=C(CSc1nc2ccccc2o1)N/N=C/c1ccc(OCc2ccccc2)cc1,3.7,
O=C(CSc1nc2ccccc2o1)N/N=C/c1ccc(OCc2ccccc2)cc1O,43.9,
O=C(CSc1nc2ccccc2o1)N/N=C/c1cccc(F)c1,13.8,

# Second part, led by results:
inhibition [3] [%],Structure (SMILES),further results
13,O=C(CSc1nc2ccccc2o1)N/N=C/c1ccccc1F,
47.9,Cc1cccc(/C=N/NC(=O)CSc2nc3ccccc3o2)c1,
12.7,O=C(CSc1nc2ccccc2o1)N/N=C/c1ccc([N+](=O)[O-])cc1,
24.3,O=C(CSc1nc2ccccc2o1)N/N=C/c1ccc(O)c(O)c1O,
19.3,CCN(CC)c1ccc(/C=N/NC(=O)CSc2nc3ccccc3o2)cc1,
57.3,COc1ccc(/C=N/NC(=O)CSc2nc3ccccc3o2)c(O)c1,
25.2,O=C(CSc1nc2ccccc2o1)N/N=C/c1ccc(O)cc1O,
74.1,CCN(CC)c1ccc(/C=N/NC(=O)CSc2nc3ccccc3o2)c(O)c1 (mixture of isomers),Kd [6]: 910 nM; IC50 [7]: 2810 nM; inhibition [8]: Active
